Results from ChEMBL document CHEMBL1641530, “Silanetriols as in vitro inhibitors for AChE” (Bioorg Med Chem Lett, 2011).
Active and inactive are the calls of the source. The calls are words filed in the database; no cut-off is given here.

How the values were obtained:
Acetylcholinesterase = Acetylcholinesterase (Electrophorus electricus, UniProt O42275); assay: Inhibition of Electrophorus electricus AChE by Ellman's method
Procedure, shortened: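 Ellman-type colorimetric assay with acetylthiocholine as substrate. Four concentrations between 30 and 300 µM were tested, inhibition taken as % of solvent control, and IC50 derived from the concentration–inhibition plot. Mean ± standard deviation of at least eight independent experiments.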

[1] = biological target: Acetylcholinesterase (Electrophorus electricus) (UniProt O42275); assay: Inhibition of Electrophorus electricus AChE at 100 uM by Ellman's method relative to control
Procedure, shortened: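 Modified colorimetric Ellman assay: AChE hydrolyses acetylthiocholine to thiocholine. Final compound concentration 100 µM, read after 15 min. […] Mean ± SEM of at least eight independent experiments.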

MRC5 = assay: Cytotoxicity against human MRC5 after 45 hrs by XTT proliferation assay; format: functional, cell-based
Procedure, shortened: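 Human fetal lung fibroblasts (MRC-5) treated with compound, then XTT added at 1, 15 and 41 h. Dehydrogenase cleavage of XTT to orange formazan ran for 4 h and was read photometrically at two wavelengths. Viability is given relative to solvent-only cells. For the 15 h figure, mean ± SEM of at least six independent experiments.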

[2] = biological target: Acetylcholinesterase (Electrophorus electricus) (UniProt O42275); assay: Irreversible inhibition of Electrophorus electricus AChE by Ellman's method
Procedure, shortened: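 Reversibility was probed by following AChE inhibition over time in the modified Ellman assay (acetylthiocholine substrate). Activity is referred to solvent control. Mean ± SEM of at least eight independent experiments.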

Sequence of Acetylcholinesterase (Electrophorus electricus) (O42275 24-633 limits assumed): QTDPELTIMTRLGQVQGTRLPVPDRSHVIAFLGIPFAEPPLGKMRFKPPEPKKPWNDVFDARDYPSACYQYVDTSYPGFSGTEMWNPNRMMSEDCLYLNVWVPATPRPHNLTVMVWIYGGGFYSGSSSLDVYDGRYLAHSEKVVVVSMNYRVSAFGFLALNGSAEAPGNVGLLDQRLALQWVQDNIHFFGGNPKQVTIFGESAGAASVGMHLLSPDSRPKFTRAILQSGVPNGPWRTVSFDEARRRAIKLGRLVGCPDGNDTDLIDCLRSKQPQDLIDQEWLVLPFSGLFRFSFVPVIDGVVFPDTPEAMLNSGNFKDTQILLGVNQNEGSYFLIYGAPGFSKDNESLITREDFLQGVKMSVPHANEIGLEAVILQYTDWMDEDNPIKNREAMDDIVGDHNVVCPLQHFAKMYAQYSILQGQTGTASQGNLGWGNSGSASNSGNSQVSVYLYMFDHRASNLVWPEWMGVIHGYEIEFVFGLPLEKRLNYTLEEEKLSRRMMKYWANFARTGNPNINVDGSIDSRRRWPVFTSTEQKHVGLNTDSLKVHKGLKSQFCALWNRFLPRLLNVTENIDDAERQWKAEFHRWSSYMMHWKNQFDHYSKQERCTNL
Sequence of Acetylcholinesterase (O42275 whole entry): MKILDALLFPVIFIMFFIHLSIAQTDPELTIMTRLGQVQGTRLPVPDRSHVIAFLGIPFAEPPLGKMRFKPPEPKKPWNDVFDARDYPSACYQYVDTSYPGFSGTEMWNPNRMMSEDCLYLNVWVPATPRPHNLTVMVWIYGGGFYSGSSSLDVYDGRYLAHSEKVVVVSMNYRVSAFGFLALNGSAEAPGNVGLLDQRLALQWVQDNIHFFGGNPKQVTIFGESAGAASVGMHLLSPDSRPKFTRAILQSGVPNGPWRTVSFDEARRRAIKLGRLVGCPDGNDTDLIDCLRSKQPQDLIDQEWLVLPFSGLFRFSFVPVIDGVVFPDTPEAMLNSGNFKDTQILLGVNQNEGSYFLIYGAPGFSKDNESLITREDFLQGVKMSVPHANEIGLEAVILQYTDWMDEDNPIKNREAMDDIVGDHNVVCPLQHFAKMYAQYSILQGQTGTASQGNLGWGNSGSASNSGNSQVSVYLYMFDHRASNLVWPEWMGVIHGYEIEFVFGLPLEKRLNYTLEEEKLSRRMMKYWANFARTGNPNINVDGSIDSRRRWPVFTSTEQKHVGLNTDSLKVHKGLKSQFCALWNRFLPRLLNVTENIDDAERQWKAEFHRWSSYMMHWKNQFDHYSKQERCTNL

Row | Compound | IC50 (Acetylcholinesterase) [µM] | inhibition [1] [%] | Activity (MRC5) | inhibition [2]
1 | O[Si](O)(O)C1CCCCC1 [CYCLOHEXYLSILANETRIOL] | 121 | 45 | inactive | inactive
2 | CCC(C)(C)[Si](O)(O)O | – | 10 | inactive | inactive
3 | Cc1cc(C)c(-c2cccc(-c3c(C)cc(C)cc3C)c2[Si](O)(O)O)c(C)c1 | – | 12 | inactive | inactive
